This note sets out measurements from ChEMBL document CHEMBL2029221, “Acylprolinamides: a new class of peptide deformylase inhibitors with in vivo antibacterial activity” (Bioorg Med Chem Lett, 2012).

Data set [1] has as its system Streptococcus pneumoniae. In words: Antibacterial activity against Streptococcus pneumoniae 1629 by broth microdilution method. It counts as functional. The essentials: (§1)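 Broth microdilution following NCCLS document M7-A4. Serial two-fold dilutions from 0.06 to 64 mcg/ml were tested. The MIC was the lowest concentration preventing visible growth, with the endpoint read with the aid of a mirror reader.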

For data set [2], the target named is T1, Peptide deformylase (Streptococcus pneumoniae serotype 4 (strain ATCC BAA-334 / TIGR4), UniProt Q9F2F0).
T1 sequence (Q9F2F0 whole entry): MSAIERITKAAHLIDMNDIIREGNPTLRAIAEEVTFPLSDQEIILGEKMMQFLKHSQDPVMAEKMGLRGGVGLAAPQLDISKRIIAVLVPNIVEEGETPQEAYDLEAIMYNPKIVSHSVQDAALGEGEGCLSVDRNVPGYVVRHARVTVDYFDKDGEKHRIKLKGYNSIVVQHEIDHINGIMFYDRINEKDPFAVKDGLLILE
Kind of data set: Inhibition of Streptococcus pneumoniae PDF assessed as formate release from fMAS peptide substrate after 20 mins by formate dehydrogenase coupled assay.

Data set [3] is described as follows: Inhibition of Haemophilus influenzae PDF assessed as formate release from fMAS peptide substrate after 20 mins by formate dehydrogenase coupled assay. The essentials:
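Coupled assay in which formate released from the fMAS peptide is oxidized by formate dehydrogenase, reducing NAD to NADH, read as the rise in absorbance at 340. Reactions were started by adding PDF and velocities measured for 20 min at 25 °C. Values are the mean of at least 2 runs.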

Data set [4] in a line: Metabolic stability of the compound in human blood assessed as compound remaining at 2000 ng/mL after 2 hrs. It counts as ADME, tissue-based. Conditions: read-out: Stability. The essentials: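 Samples (n = 3) were spiked into fresh human blood at 2000 ng/mL, incubated at 37 °C for 120 min, and reported as % recovered at 2 h.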
The target in data set [5] is T2, Peptide deformylase (Staphylococcus aureus, UniProt P68826).
T2 sequence (P68826 whole entry): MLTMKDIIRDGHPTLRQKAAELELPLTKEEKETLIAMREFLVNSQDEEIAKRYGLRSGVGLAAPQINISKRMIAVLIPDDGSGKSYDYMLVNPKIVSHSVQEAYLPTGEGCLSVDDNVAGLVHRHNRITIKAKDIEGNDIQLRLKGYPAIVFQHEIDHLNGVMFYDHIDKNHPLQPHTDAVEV
Kind of data set: Inhibition of Staphylococcus aureus PDF assessed as formate release from fMAS peptide substrate after 20 mins by formate dehydrogenase coupled assay.

In data set [6] the test system is Enterococcus faecalis. In words: Antibacterial activity against Enterococcus faecalis 7 by broth microdilution method. It counts as functional. Summed up: as §1
For data set [7], the system named is Staphylococcus aureus. In words: Antibacterial activity against Staphylococcus aureus Oxford by broth microdilution method. Format: functional. Summed up:
as §1

The test system of data set [8] is Moraxella catarrhalis. In words: Antibacterial activity against Moraxella catarrhalis 1502 by broth microdilution method. It counts as functional. The essentials: as §1
Background: Broth dilution looks for growth in wells or tubes with falling amounts of substance.

In data set [9] the test system is Haemophilus influenzae. Kind of data set: Antibacterial activity against Haemophilus influenzae Q1 by broth microdilution method. It counts as functional. Summed up: as §1
Data set [10] can be described thus: Metabolic stability of the compound in rat blood assessed as compound remaining at 2000 ng/mL after 2 hrs. It counts as ADME, tissue-based. To be noted: read-out: Stability.

Values after ≈ are worked out from the molar mass of the structure shown.

What is called IC50 is the point on the concentration scale where inhibition reaches its midpoint. Turning to `CC(C)NC(=O)NC(=O)[C@@H]1CCCN1C(=O)[C@H](CC1CCCC1)CN(O)C=O`, the MIC in data set [1] was 1 µg/mL (≈ 2.52 µM); in [6] it was 4 µg/mL (≈ 10.1 µM); in [7], 1 µg/mL (≈ 2.52 µM); in data set [8], at most 0.06 µg/mL; in data set [9] it was 2 µg/mL (≈ 5.04 µM). In addition, the figures for the IC50 in [2], in data set [3] and in data set [5] were 0.31 nM, 3 nM and 1.6 nM, respectively. Besides, the remaining at 2 h, 2000 ng/mL in data set [4] was 99.7%.

For `O=CN(O)C[C@@H](CC1CCCC1)C(=O)N1CCC[C@H]1C(=O)NC(=O)NC1CCCC1`, the MIC was 0.125 µg/mL (≈ 0.296 µM) in data set [1]; 1 µg/mL (≈ 2.37 µM) in [6]; 0.5 µg/mL (≈ 1.18 µM) in data set [7]; at most 0.06 µg/mL in data set [8]; 2 µg/mL (≈ 4.73 µM) in [9]. Moreover, the IC50 was determined as 0.1 nM in data set [2], 2 nM in [3] and 0.52 nM in [5]. Further, the remaining at 2 h, 2000 ng/mL in data set [4] is 103%.

For `O=CN(O)C[C@@H](CC1CCCC1)C(=O)N1CCC[C@H]1C(=O)NC(=O)c1ccccc1`, the remaining at 2 h, 2000 ng/mL in [10] came out at 27.2%. The MIC was 0.25 µg/mL (≈ 0.602 µM) in [1]; 1 µg/mL (≈ 2.41 µM) in data set [6]; 1 µg/mL (≈ 2.41 µM) in data set [7]; at most 0.06 µg/mL in [8]; 0.5 µg/mL (≈ 1.2 µM) in data set [9]. In data set [3], the IC50 is 3.8 nM.

Turning to `O=CN(O)C[C@@H](CC1CCCC1)C(=O)N1CCC[C@H]1C(=O)NC(=O)NCCc1ccccc1`, the MIC in data set [1] was at most 0.06 µg/mL; in data set [6] it was 0.5 µg/mL (≈ 1.09 µM); in data set [7], at most 0.06 µg/mL; in [8] it was at most 0.06 µg/mL; in [9], 4 µg/mL (≈ 8.72 µM). In addition, the IC50 in data set [2] came out at 0.12 nM; in [3], 3.6 nM; in data set [5] it was 0.86 nM. Besides, the remaining at 2 h, 2000 ng/mL in [4] was found to be 92.2%.

`O=CN(O)C[C@@H](CC1CCCC1)C(=O)N1CCC[C@H]1C(=O)NC(=O)NCCc1cccnc1`: the MIC in data set [1] is 1 µg/mL (≈ 2.18 µM); in [6], over 64 µg/mL; in [7], 2 µg/mL (≈ 4.35 µM); in [8], at most 0.06 µg/mL; in data set [9], 2 µg/mL (≈ 4.35 µM). In addition, the IC50 in [2] turned out to be 0.37 nM; in data set [3], 4.7 nM; in data set [5], 1.4 nM.

With `O=CN(O)C[C@@H](CC1CCCC1)C(=O)N1CCC[C@H]1C(=O)NC(=O)NCCCc1ccccc1`, the MIC is 0.25 µg/mL (≈ 0.529 µM) in [1]; 2 µg/mL (≈ 4.23 µM) in data set [6]; 0.5 µg/mL (≈ 1.06 µM) in data set [7]; at most 0.06 µg/mL in data set [8]; 8 µg/mL (≈ 16.9 µM) in data set [9]. Further, the half-inhibitory concentration (IC50) in data set [2] came out at 0.19 nM; in data set [3] it was 4.1 nM; in [5], 1 nM.

In the case of `O=CN(O)C[C@@H](CC1CCCC1)C(=O)N1CCC[C@H]1C(=O)NC(=O)NCCCO`, the MIC turned out to be 2 µg/mL (≈ 4.85 µM) in data set [1]; 16 µg/mL (≈ 38.8 µM) in [6]; 4 µg/mL (≈ 9.7 µM) in data set [7]; 0.125 µg/mL (≈ 0.303 µM) in data set [8]; 1 µg/mL (≈ 2.42 µM) in data set [9]. The IC50 in data set [2] was 0.77 nM; in data set [3] it was 6.9 nM; in data set [5], 3.2 nM.

For the molecule `CCOC(=O)NC(=O)[C@@H]1CCCN1C(=O)[C@H](CC1CCCC1)CN(O)C=O`, the MIC in data set [1] is 0.5 µg/mL (≈ 1.3 µM); in data set [6], 2 µg/mL (≈ 5.22 µM); in [7], 0.5 µg/mL (≈ 1.3 µM); in data set [8] it was at most 0.06 µg/mL; in [9], 0.25 µg/mL (≈ 0.652 µM). The IC50 in data set [2] amounted to 0.54 nM; in data set [3], 7.7 nM; in data set [5], 2.2 nM.

Turning to `NC(=O)NC(=O)[C@@H]1CCCN1C(=O)[C@H](CC1CCCC1)CN(O)C=O`, the MIC in [1] was 2 µg/mL (≈ 5.64 µM); in data set [6], 4 µg/mL (≈ 11.3 µM); in [7] it was 2 µg/mL (≈ 5.64 µM); in [8] it was at most 0.06 µg/mL; in data set [9], 0.125 µg/mL (≈ 0.353 µM). Further, the IC50 worked out at 0.91 nM in data set [2], 4.8 nM in [3] and 2.2 nM in data set [5].

In the case of `O=CN(O)C[C@@H](CC1CCCC1)C(=O)N1CCC[C@H]1C(=O)NC(=O)C1CC1`, the MIC is 1 µg/mL (≈ 2.64 µM) in data set [1]; 2 µg/mL (≈ 5.27 µM) in data set [6]; 0.5 µg/mL (≈ 1.32 µM) in data set [7]; at most 0.06 µg/mL in data set [8]; 0.125 µg/mL (≈ 0.329 µM) in data set [9]. For the same molecule, the half-inhibitory concentration (IC50) was 1.2 nM in data set [2], 5.5 nM in data set [3] and 2.3 nM in data set [5].
